Screens: PubChem BioAssay, several laboratories
Compounds with a hit are over-represented: about 2.1% of the library has one in this group of screens.
PERK inh – inhibitors of human PERK kinase | Q9NZJ5 | CHO PERK-DD fusion, SEAP luminescence translation reporter | inhibition, % at 5.6 µM | hit rate 0.17% among 220,000 | AID 1416;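 active means inhibition above the mean inhibition of all tested compounds plus 3 SD, set separately per screening campaign, cut at about 2.9% in these data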;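 further: PERK kinase domain activated by AP20187 dimerizer at 100 nM; 0% = DMSO with dimerizer and 100% = rapamycin at 8.4 µM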
Target sequence (Q9NZJ5 whole entry, looked up, the tested form may be a part): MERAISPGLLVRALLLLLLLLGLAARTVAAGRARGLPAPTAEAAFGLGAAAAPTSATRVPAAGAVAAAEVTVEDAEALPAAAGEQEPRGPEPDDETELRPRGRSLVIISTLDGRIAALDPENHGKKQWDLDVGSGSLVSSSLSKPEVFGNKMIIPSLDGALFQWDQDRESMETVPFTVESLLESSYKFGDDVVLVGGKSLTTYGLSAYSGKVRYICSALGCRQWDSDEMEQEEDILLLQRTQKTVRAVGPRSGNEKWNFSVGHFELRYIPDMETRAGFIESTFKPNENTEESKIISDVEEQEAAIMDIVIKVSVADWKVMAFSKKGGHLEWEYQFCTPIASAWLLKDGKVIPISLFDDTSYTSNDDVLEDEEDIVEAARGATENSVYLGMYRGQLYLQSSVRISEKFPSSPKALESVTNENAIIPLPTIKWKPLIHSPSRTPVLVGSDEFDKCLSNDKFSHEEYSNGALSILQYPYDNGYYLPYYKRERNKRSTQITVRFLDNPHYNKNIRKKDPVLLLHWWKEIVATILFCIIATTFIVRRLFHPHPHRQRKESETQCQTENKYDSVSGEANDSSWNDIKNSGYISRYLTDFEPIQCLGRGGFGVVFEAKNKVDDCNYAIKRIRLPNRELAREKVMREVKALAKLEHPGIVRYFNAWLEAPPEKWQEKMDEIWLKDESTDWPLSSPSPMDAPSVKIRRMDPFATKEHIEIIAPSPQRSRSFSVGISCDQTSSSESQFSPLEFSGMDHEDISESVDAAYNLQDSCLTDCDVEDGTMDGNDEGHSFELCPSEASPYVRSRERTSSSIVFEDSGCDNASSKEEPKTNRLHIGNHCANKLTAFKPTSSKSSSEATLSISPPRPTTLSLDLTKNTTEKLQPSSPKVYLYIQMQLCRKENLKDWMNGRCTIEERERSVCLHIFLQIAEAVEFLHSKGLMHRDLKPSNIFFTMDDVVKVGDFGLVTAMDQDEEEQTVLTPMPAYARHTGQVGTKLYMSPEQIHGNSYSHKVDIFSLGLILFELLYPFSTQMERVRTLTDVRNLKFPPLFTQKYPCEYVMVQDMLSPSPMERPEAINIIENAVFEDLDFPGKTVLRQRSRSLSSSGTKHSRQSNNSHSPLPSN
INS promoter inh – TRM-6 insulin promoter activity inhibition; inhibition, % at 2 µM; hit rate 0.9% among 130,000; TRM-6 cells (human fetal islet line), insulin promoter-eGFP reporter, imaging; reporter expression induced with tamoxifen; AID 1273;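 active means inhibition above the mean plus 3 SD, with well images judged a real hit on visual review, cut at about 60% in these data, passing the limit was not always enough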
Insulin prom up – MIN6 insulin promoter up-regulation; MIN6 insulin promoter-GFP reporter, high-content imaging; hits give high values; z-score at 5 µM; hit rate 0.3% among 190,000;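 active means z-score above 3 at 5 µM with at least 500 cells counted in the well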
Autophagy HCS – alters autophagy in cells. calls only at 10 µM (by protocol). hit rate 0.98% among 190,000. MEF GFP-LC3 puncta imaging; test concentration mostly 10 µM;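 active means percentage of spot-positive cells more than 3 SD above its plate mean, without a fluorescence outlier flag or 80% toxicity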;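 further: spot-positive cell cutoff set from DMSO-treated cells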
Dynein cargo inh – blocks dynein driven cargo transport along microtubules | 3617.4 mouse cells, GR-EGFP nuclear translocation imaging; test concentration mostly 20 µM; stimulated with dexamethasone, 1 µM; hits give low values | z-score, hits read low | hit rate 0.47% among 220,000;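 active means plate z-score of nuclear minus cytoplasmic receptor signal below a set negative limit, without overly bright fluorescence or cell loss, cut at about -3.5 in these data, passing the limit was not always enough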;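 further: z-score of nuclear minus cytoplasmic ring GR-EGFP intensity difference per well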
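Buffer or medium: Induction medium lacking tetracycline, stripped serum | Also added: Dexamethasone agonist, 1.0 µM final, for 30 min | Timing: 48 h induction, 1 h compound, 30 min dex at 37 °C | Detection: Formaldehyde fixation, Hoechst nuclear stain, 10x automated fluorescence imaging | Measure: Nuclear versus cytoplasmic GR-EGFP signal, averaged per well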
Active calls of the source: *; i = inactive; / = no result given; + = active, no number.

SMILES	PERK inh	INS promoter inh	Insulin prom up	Autophagy HCS	Dynein cargo inh
COc1ccc(C(C)=O)cc1CSc1nnc(SCc2cc(C(C)=O)ccc2OC)s1	1	/	-0.64	/	0.64
CCCCNC(=O)CN(c1cccc(Br)c1)S(C)(=O)=O	0	48	/	i	-0.69
Cc1cc(C)cc(NC(=O)C(=S)NCc2ccccc2)c1	2.9*	/	0.41	i	-1.5
COC(=O)c1c(NC(=S)Nc2ccc(C(=O)N3CCOCC3)cc2)sc2c1CCC2	3.0*	/	0.63	i	-0.8
Cc1cccc2cc3c(N)c(C#N)sc3nc12	0	/	0.14	i	0.46
COCCNC(=S)N/N=C(\C)c1ccc2cc(OC)ccc2c1	0	-7	3.4*	i	1.4
COc1ccc(-n2ccnc2SCC(=O)NCc2ccco2)c(OC)c1	0	/	-0.8	i	1.3
CSc1nnc(SCC#N)s1	0	/	/	/	0.58
CC(C)N1CCc2c(sc(NC(=O)c3ccc(S(=O)(=O)N4CCc5ccccc54)cc3)c2C(N)=O)C1	1	/	/	+	-2.4
COc1ccc2nc(NC(=O)CSc3nnc(C)n3N)sc2c1	4.7*	/	0.05	/	0.67
Cc1nn2c(Nc3ccc(F)cc3)c3c(nc2c1-c1ccccc1)CCC3	0	87*	-0.14	i	0.36
O=C(NC(=S)Nc1ccccc1)c1csnn1	0	21	0.16	i	-0.05
O=CN/C=C/c1cc(O)ccc1O	-1	/	-0.55	/	0.62
Cc1cc(S(=O)(=O)Nc2ccc3ccccc3c2)c(C)s1	0	-4	0.15	i	0.31
CCC(=O)N=c1ccn(C2=Nc3ccccc3NC2=C(C#N)C#N)cc1	0	/	-0.56	/	-0.6
c1ccc(-c2nc(-c3cccs3)[nH]c2-c2ccccc2)cc1	1	50	-0.54	i	-0.28
Cc1cccc(CN2CCN(c3ccccn3)CC2)c1	1	19	/	i	-0.15
Cc1ccc(N=C2CSC(=O)N2)cc1	1	0	/	i	-0.61
CC(C)(C)c1nc2ccccc2[nH]1	1	80*	1.4	i	1.2
O=C(CCN1C(=O)C2CCCCC2C1=O)Nc1ccc(F)c(F)c1F (stereo not given)	-1	/	1.2	+	0.55
CC(C)Sc1nc2ccccc2[nH]1	2	78*	-0.61	i	0.52
COc1ccc(NC(=O)CCl)cn1	1	/	0.76	/	1
O=C(CSc1nccc(=O)[nH]1)NN(c1ccccc1)c1ccccc1	0	/	1.6	i	-0.28
CC(C)(C)OC(=O)CN1C(=O)C(Sc2n[nH]c(-c3ccccc3)n2)CCc2ccccc21 (stereo not given)	-1	-14	/	i	-0.48
Cc1ccc2c(C)nc(/N=C(\N)NC(=O)N3c4ccccc4Sc4ccccc43)nc2c1	-1	80*	-0.9	i	0.019
SMILES	PERK inh	INS promoter inh	Insulin prom up	Autophagy HCS	Dynein cargo inh
Clc1ccc(-c2nnnn2-c2ccc(Cl)cc2)cc1	0	/	-0.04	/	-0.5
Cc1ccc(CN2CCN(c3ccccn3)CC2)s1	0	72*	-0.23	i	-0.032
CCCN(CCC)CCCNC(=S)Nc1ccc2nc(N3CCN(C)CC3)cc(C)c2c1	0	/	-0.34	+	-0.26
O=S1(=O)N=C(Oc2ccccc2)c2ccccc21	2.9*	/	0.27	i	-0.066
COc1cccc(-n2nnnc2SCC(=O)NC2CCCC2)c1	-1	75*	0.09	i	0.83
CC(=O)Nc1c(O)nc(SCC(=O)Nc2nnc(CC(C)C)s2)[nH]c1=O	0	22	/	+	1
CCNc1nc(Oc2ccc(=O)[nH]n2)nc(N2CCOCC2)n1	0	75*	/	i	-0.063
Cc1ccc(S(=O)(=O)c2cc3c(=O)n4ccccc4nc3n(Cc3ccco3)c2=N)cc1C	0	-6	/	+	-0.93
COc1ccc2c(c1)c(CC(=O)OCC(N)=O)c(C)n2C(=O)c1ccc(Cl)cc1	0	/	-0.39	/	-0.16
CCOc1ccc(-c2c(C#N)c(N)nc3sc(C(=O)c4ccccc4)c(N)c23)cc1	-1	/	9.1*	/	0.78
